Columns and labels:
NIH3T3 = experiment: Inhibition of serum stimulated NIH3T3 cell proliferation; type: functional, cell-based; conditions: Mus musculus
Summary of the method: (§1)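 Cells were kept in DMEM with 10% FBS, grown to 70% confluence, PBS-washed and serum-starved for 24 h. They were then exposed to drug plus serum for 72 h, with DMSO at most 0.2%. Growth was measured by SRB staining after TCA fixation, OD 492 nm. IC50s are means from three experiments.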

[1] = Inhibition of serum stimulated HER-14 (EGF-receptor expressing) cell proliferation; type: functional; summary of the method: as §1
[2] = Inhibition of serum stimulated NIH3T3/neu (ErbB2/neu expressing) cell proliferation; type: functional; summary of the method: as §1
[3] = Half-life period in phosphate buffered saline (PBS); type: ADME
[4] = Half-life period in RPMI; type: ADME; conditions: RPMI medium
Summary of the method: (§2)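 Compound dissolved in a minimal amount of DMSO and diluted into RPMI-1640 with 10% FBS. Absorbance was monitored spectrophotometrically in a UV cell held at 37 °C. Half-life came from a one-phase exponential decay curve fit. Each value is from a single experiment.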

[5] = target: Epidermal growth factor receptor (Homo sapiens) (UniProt P00533); experiment: Inhibition of epidermal growth factor receptor tyrosine kinase (EGFR TK)
[6] = Half-life period in RPMI; Not active; type: ADME; summary of the method: as §2
[7] = Half-life period in phosphate buffered saline (PBS); Not active; type: ADME; conditions: buffer

Chain of Epidermal growth factor receptor (Homo sapiens) (P00533 whole entry, looked up): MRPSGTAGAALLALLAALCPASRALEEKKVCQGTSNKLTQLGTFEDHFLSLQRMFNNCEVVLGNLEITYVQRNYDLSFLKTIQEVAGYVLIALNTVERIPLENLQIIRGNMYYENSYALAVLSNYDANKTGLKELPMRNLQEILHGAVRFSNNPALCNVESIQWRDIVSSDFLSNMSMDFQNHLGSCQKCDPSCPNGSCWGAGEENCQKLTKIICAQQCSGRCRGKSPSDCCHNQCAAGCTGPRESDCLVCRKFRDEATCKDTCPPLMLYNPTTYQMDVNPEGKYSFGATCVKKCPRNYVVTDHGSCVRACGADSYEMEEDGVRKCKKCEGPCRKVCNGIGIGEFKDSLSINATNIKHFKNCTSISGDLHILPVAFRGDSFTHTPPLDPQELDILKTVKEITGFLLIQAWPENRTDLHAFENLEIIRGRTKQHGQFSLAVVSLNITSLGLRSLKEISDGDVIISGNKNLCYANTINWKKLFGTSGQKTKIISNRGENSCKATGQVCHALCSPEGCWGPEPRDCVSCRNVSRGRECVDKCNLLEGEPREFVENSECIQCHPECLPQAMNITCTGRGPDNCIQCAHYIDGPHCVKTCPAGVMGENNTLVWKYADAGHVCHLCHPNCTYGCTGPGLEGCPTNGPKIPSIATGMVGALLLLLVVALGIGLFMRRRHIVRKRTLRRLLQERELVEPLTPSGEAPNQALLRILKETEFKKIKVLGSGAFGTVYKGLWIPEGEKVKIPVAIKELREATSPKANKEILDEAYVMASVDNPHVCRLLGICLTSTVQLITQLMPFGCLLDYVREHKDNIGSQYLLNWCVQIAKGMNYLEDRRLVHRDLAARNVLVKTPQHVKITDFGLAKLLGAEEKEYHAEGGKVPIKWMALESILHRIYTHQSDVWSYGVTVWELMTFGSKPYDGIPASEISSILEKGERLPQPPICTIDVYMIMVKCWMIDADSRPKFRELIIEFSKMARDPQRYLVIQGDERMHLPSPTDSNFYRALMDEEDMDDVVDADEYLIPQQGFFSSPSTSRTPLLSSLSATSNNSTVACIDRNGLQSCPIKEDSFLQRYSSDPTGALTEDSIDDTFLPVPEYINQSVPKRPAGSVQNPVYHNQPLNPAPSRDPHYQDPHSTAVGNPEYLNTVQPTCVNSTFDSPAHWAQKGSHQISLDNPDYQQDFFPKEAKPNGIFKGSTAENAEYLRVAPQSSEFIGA

C/N=N/Nc1ccc2ncnc(Nc3cccc(Br)c3)c2c1
IC50 (NIH3T3): 150 µM
IC50 [1]: 8.8 µM
IC50 [2]: 0.09 µM
half-life [3]: 1.13 h
half-life [4]: 0.633 h

CC(=O)OCN(C)/N=N/c1ccc2ncnc(Nc3cccc(Br)c3)c2c1
IC50 (NIH3T3): 15.4 µM
IC50 [1]: 3.4 µM
IC50 [2]: 0.21 µM
half-life [3]: 1.4 h
half-life [4]: 0.7 h
IC50 [5]: 0.13 µM

CN(CO)/N=N/c1ccc2ncnc(Nc3cccc(Br)c3)c2c1
IC50 (NIH3T3): 12.8 µM
IC50 [1]: 2.1 µM
IC50 [2]: 0.09 µM
half-life [3]: 1.17 h
half-life [4]: 0.667 h

C/N=N/Nc1ccc2ncnc(Nc3cccc(C)c3)c2c1
IC50 (NIH3T3): 125 µM
IC50 [1]: 28.9 µM
IC50 [2]: 16.5 µM
half-life [3]: 1.15 h
half-life [4]: 0.583 h

Nc1ccc2ncnc(Nc3cccc(Br)c3)c2c1
NA [6]: Not Active
NA [7]: Not Active
IC50 (NIH3T3): 14.5 µM
IC50 [1]: 10.4 µM
IC50 [2]: 0.42 µM

CC(=O)N(C)/N=N/c1ccc2ncnc(Nc3cccc(C)c3)c2c1
IC50 (NIH3T3): 200 µM
IC50 [1]: 149 µM
IC50 [2]: 60.6 µM
half-life [3]: > 3.33 h
half-life [4]: > 3.33 h
IC50 [5]: 0.578 µM

COc1cc2ncnc(Nc3cccc(Cl)c3)c2cc1OC.Cn1nnc2c(C(O)O)ncn2c1=O
IC50 (NIH3T3): 39.4 µM
IC50 [1]: 6.2 µM
IC50 [2]: 1.1 µM

COc1cc2ncnc(Nc3cccc(Cl)c3)c2cc1OC [TYRPHOSTIN AG-1478]
IC50 (NIH3T3): 28.6 µM
IC50 [1]: 9.8 µM
IC50 [2]: 4 µM
